In ChEMBL document CHEMBL4480385, “Design, synthesis and molecular docking studies of novel N-arylsulfonyl-benzimidazoles with anti Trypanosoma cruzi activity” (Eur J Med Chem, 2019):
Blank lines part the entries; values can stand above or below the compound they belong to.

What was measured:
[1] = Inhibition of Trypanosoma cruzi apoenzyme form of PFK
[2] = Inhibition of Trypanosoma cruzi holoenzyme form of PFK
[3] = system: Trypanosoma cruzi; assay: Anti-trypanosomal activity against Trypanosoma cruzi IRHOD/CO/2008/SN3 epimastigotes after 72 hrs by Neubauer hemocytometric method; type: functional, organism-based; conditions: IRHOD/CO/2008/SN3, 72 h
[4] = system: Vero; assay: Cytotoxicity against African green monkey Vero cells after 72 hrs by propidium iodide/fluorescein diacetate staining based flow cytometry; type: cell-based; conditions: Chlorocebus sabaeus
[5] = Selectivity index, ratio of IC50 for African green monkey Vero cells to IC50 for Trypanosoma cruzi IRHOD/CO/2008/SN3 epimastigotes; type: toxicity; conditions: read-out: Ratio IC50
[6] = system: Trypanosoma cruzi; assay: Potency index, ratio benznidazole IC50 to test compound IC50 for anti-trypanosomal activity against Trypanosoma cruzi IRHOD/CO/2008/SN3 epimastigotes; type: functional
How it was run: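 Epimastigotes of the SN3 strain were grown in TLM with 10% inactivated FBS at 28 °C in air. Compounds or benznidazole, dissolved in PEG:EtOH (7:3), were added at final levels of 1, 10, 25 and 50 and left for 72 h. Parasites were counted by haemocytometer. IC50 for 50% growth inhibition was fitted by PROBIT, and values are the mean of three experiments.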

[7] = system: Trypanosoma cruzi; assay: Anti-trypanosomal activity against Trypanosoma cruzi IRHOD/CO/2008/SN3 amastigotes infected in African green monkey Vero cells after 72 hrs by Giemsa-staining based microscopic analysis; type: functional, organism-based; conditions: IRHOD/CO/2008/SN3, Vero
[8] = Selectivity index, ratio of IC50 for African green monkey Vero cells to IC50 for Trypanosoma cruzi IRHOD/CO/2008/SN3 amastigotes infected in African green monkey Vero cells; type: toxicity; conditions: read-out: Ratio IC50
[9] = system: Trypanosoma cruzi; assay: Inhibition of PFK in Trypanosoma cruzi IRHOD/CO/2008/SN3 epimastigotes assessed as change in succinate excretion at IC25 after 96 hrs by 1H NMR analysis relative to control; parameters: scale not given: the % may be the effect or the level left
How it was run: (§1)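 SN3 epimastigotes (starting at 5 × 10⁵ cells/mL) were incubated with compound for 96 h at 28 °C, alongside drug-free control cultures. Cells were pelleted at 400 g for 10 min. Excreted end products in the supernatant were identified and quantified by ¹H NMR against a DSS reference signal, and compared with the controls.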

[10] = system: Trypanosoma cruzi; assay: Inhibition of PFK in Trypanosoma cruzi IRHOD/CO/2008/SN3 epimastigotes assessed as change in pyruvate excretion at IC25 after 96 hrs by 1H NMR analysis relative to control; parameters: scale not given: the % may be the effect or the level left; how it was run: as §1
[11] = system: Trypanosoma cruzi; assay: Inhibition of PFK in Trypanosoma cruzi IRHOD/CO/2008/SN3 epimastigotes assessed as change in acetate excretion at IC25 after 96 hrs by 1H NMR analysis relative to control; parameters: scale not given: the % may be the effect or the level left; how it was run: as §1
[12] = system: Trypanosoma cruzi; assay: Inhibition of PFK in Trypanosoma cruzi IRHOD/CO/2008/SN3 epimastigotes assessed as change in L-alanine excretion at IC25 after 96 hrs by 1H NMR analysis relative to control; parameters: scale not given: the % may be the effect or the level left; how it was run: as §1
[13] = system: Trypanosoma cruzi; assay: Inhibition of PFK in Trypanosoma cruzi IRHOD/CO/2008/SN3 epimastigotes assessed as change in D-lactate excretion at IC25 after 96 hrs by 1H NMR analysis relative to control; parameters: scale not given: the % may be the effect or the level left; how it was run: as §1
[14] = system: Trypanosoma cruzi; assay: Potency index, ratio benznidazole IC50 to test compound IC50 for anti-trypanosomal activity against Trypanosoma cruzi IRHOD/CO/2008/SN3 amastigotes infected in African green monkey Vero cells; type: functional
How it was run: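 Vero cells were grown in RPMI with 10% inactivated FBS at 37 °C in 5% CO2. They were seeded at 1 × 10⁴ cells/well on coverslips, cultured for 2 days, then infected with metacyclic T. cruzi at 10:1 for 24 h and washed. Compounds at 1, 10, 25 and 50 were added for 72 h. Amastigotes in methanol-fixed, Giemsa-stained preparations were counted against untreated cultures.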

SMILES: Cc1cc(NS(=O)(=O)c2ccc(NCCc3ccc(Cl)c(Cl)c3)cc2)no1
pIC50 [1]: 4.21 | pIC50 [2]: 4.21

SMILES: CC(C)(C)c1ccc(S(=O)(=O)n2cnc3ccccc32)cc1
IC50 [3]: 3 µM | IC50 [4]: 68.5 µM | selectivity ratio [5]: 22.5 | Ratio IC50 [6]: 3 - 5 | pIC50 [1]: 3.48

SMILES: Cc1cc(C)c(C)c(S(=O)(=O)n2cnc3ccccc32)c1C
IC50 [3]: 2.2 µM | IC50 [7]: 19 µM | IC50 [4]: 205 µM | selectivity ratio [5]: 91.7 | selectivity ratio [8]: 10.8 | Ratio IC50 [6]: 3 - 5 | Activity [9]: -7.22% | Activity [10]: 10.9% | Activity [11]: 12% | Activity [12]: 10.4% | Activity [13]: 26.4% | pIC50 [1]: 3.34

SMILES: O=S(=O)(c1ccc(Br)cc1)n1cnc2ccccc21
IC50 [3]: 23.5 µM | IC50 [7]: 35.7 µM | IC50 [4]: 1190 µM | selectivity ratio [5]: 50.5 | selectivity ratio [8]: 33.3 | pIC50 [1]: 4.37

SMILES: O=C(Cc1ccc(Cl)c(Cl)c1)Nc1ccc(S(=O)(=O)Nc2ccccc2)cc1
pIC50 [1]: 4.21 | pIC50 [2]: 4.21

SMILES: Cc1cc(NS(=O)(=O)c2ccc(NC(=O)C(C)(C)c3ccc(Cl)c(Cl)c3)cc2)no1
pIC50 [1]: 4.56 | pIC50 [2]: 4.56

SMILES: O=[N+]([O-])c1ccc(S(=O)(=O)n2cnc3ccccc32)cc1
IC50 [3]: 2.6 µM | IC50 [4]: 347 µM | selectivity ratio [5]: 135 | Ratio IC50 [6]: 3 - 5 | pIC50 [1]: 3.41

SMILES: O=[N+]([O-])c1cccc(S(=O)(=O)n2cnc3ccccc32)c1
IC50 [3]: 4.6 µM | IC50 [7]: 15.9 µM | IC50 [4]: 648 µM | selectivity ratio [5]: 141 | selectivity ratio [8]: 40.6 | Ratio IC50 [6]: 3 - 5 | Activity [9]: -33.2% | Activity [10]: -30.2% | Activity [11]: -16.6% | Activity [12]: -22.7% | Activity [13]: -3.97% | pIC50 [1]: 3.66

SMILES: O=[N+]([O-])c1ccccc1S(=O)(=O)n1cnc2ccccc21
IC50 [3]: 5.5 µM | IC50 [4]: 120 µM | selectivity ratio [5]: 22 | Ratio IC50 [6]: 3 - 5 | pIC50 [1]: 3.74

SMILES: O=C(Cc1ccc(F)c(Cl)c1)Nc1ccc(S(=O)(=O)Nc2nncs2)cc1
pIC50 [1]: 2.23 | pIC50 [2]: 2.23

SMILES: O=C(Cc1ccc(Cl)c(Cl)c1)Nc1ccc(S(=O)(=O)Nc2cc[nH]n2)cc1
pIC50 [1]: 2.86 | pIC50 [2]: 2.86

SMILES: O=C(Cc1ccc(F)c(Cl)c1)Nc1ccc(S(=O)(=O)Nc2nccs2)cc1
pIC50 [1]: 2.07 | pIC50 [2]: 2.07

SMILES: Cc1cc(NS(=O)(=O)c2ccc(NC(=O)Cc3ccc(Cl)c(Cl)c3)cc2)n(C)n1
pIC50 [1]: 3.06 | pIC50 [2]: 2.96

SMILES: O=S(=O)(c1cccc(C(F)(F)F)c1)n1cnc2ccccc21
IC50 [3]: 13.9 µM | IC50 [4]: 59.8 µM | selectivity ratio [5]: 4.3 | pIC50 [1]: 4.14

SMILES: O=C(Cc1ccc(Cl)c(Cl)c1)Nc1ccc(S(=O)(=O)Nc2nncs2)cc1
pIC50 [1]: 1.72 | pIC50 [2]: 1.72

SMILES: O=C(Cc1ccc(Cl)c(Cl)c1)Nc1ccc(S(=O)(=O)Nc2nccs2)cc1
pIC50 [1]: 1.61 | pIC50 [2]: 1.61

SMILES: Cc1cc(NS(=O)(=O)c2ccc(C(=O)NCc3ccc(Cl)c(Cl)c3)cc2)no1
pIC50 [1]: 3.51 | pIC50 [2]: 3.51

SMILES: O=S(=O)(c1ccc(Cl)cc1)n1cnc2ccccc21
IC50 [3]: 16.8 µM | IC50 [4]: 122 µM | selectivity ratio [5]: 7.3 | pIC50 [1]: 4.23

SMILES: CN(C)c1cccc(NS(=O)(=O)c2ccc(NC(=O)Cc3ccc(Cl)c(Cl)c3)cc2)c1
pIC50 [1]: 4.11 | pIC50 [2]: 4.11

SMILES: CC(=O)c1ccc(S(=O)(=O)n2cnc3ccccc32)cc1
IC50 [3]: 26.8 µM | IC50 [4]: 656 µM | selectivity ratio [5]: 24.5 | pIC50 [1]: 4.43

SMILES: Cc1cc(N(C)S(=O)(=O)c2ccc(NC(=O)Cc3ccc(Cl)c(Cl)c3)cc2)no1
pIC50 [1]: 3.41 | pIC50 [2]: 3.41

SMILES: O=S(=O)(c1ccccc1)n1cnc2ccccc21
IC50 [3]: 9 µM | IC50 [7]: 37.3 µM | IC50 [4]: 1770 µM | selectivity ratio [5]: 196 | selectivity ratio [8]: 47.3 | Activity [9]: -16% | Activity [10]: -13.4% | Activity [11]: 3.31% | Activity [12]: -3.24% | Activity [13]: 16.4% | pIC50 [1]: 3.95

SMILES: Cc1cc(NS(=O)(=O)C2CCN(C(=O)Cc3ccc(Cl)c(Cl)c3)CC2)no1
pIC50 [1]: 4.16 | pIC50 [2]: 4.16

SMILES: CC(=O)Nc1ccc(S(=O)(=O)n2cnc3ccccc32)cc1
IC50 [3]: 7.2 µM | IC50 [7]: 10.1 µM | IC50 [4]: 468 µM | selectivity ratio [5]: 65.4 | selectivity ratio [8]: 45.9 | Ratio IC50 [14]: 2 | Activity [9]: 28.3% | Activity [10]: 2.38% | Activity [11]: 12.3% | Activity [12]: 6.8% | Activity [13]: 25.5% | pIC50 [1]: 3.86

SMILES: O=S(=O)(c1ccc(C(F)(F)F)cc1)n1cnc2ccccc21
IC50 [3]: 6.2 µM | IC50 [7]: 24 µM | IC50 [4]: 460 µM | selectivity ratio [5]: 74.8 | selectivity ratio [8]: 19.2 | Activity [9]: -7.22% | Activity [10]: 10.6% | Activity [11]: 11.8% | Activity [12]: 9.92% | Activity [13]: 25.8% | pIC50 [1]: 3.79

SMILES: Cc1cc(NS(=O)(=O)c2ccc(N(C)C(=O)Cc3ccc(Cl)c(Cl)c3)cc2)no1
pIC50 [1]: 3.16 | pIC50 [2]: 3.06

SMILES: Cc1ccc(S(=O)(=O)n2cnc3ccccc32)cc1
IC50 [3]: 23.8 µM | IC50 [4]: 108 µM | selectivity ratio [5]: 4.5 | pIC50 [1]: 4.38

SMILES: O=C(Cc1ccc(Cl)c(Cl)c1)Nc1ccc(S(=O)(=O)Nc2ccon2)cc1
pIC50 [1]: 2.11 | pIC50 [2]: 2.11

SMILES: O=C(Cc1ccc(Cl)c(Cl)c1)Nc1ccc(S(=O)(=O)Nc2cccc(O)c2)cc1
pIC50 [1]: 3.26 | pIC50 [2]: 3.16

The next lines start with the values.

pIC50 [1]: 4.21 | pIC50 [2]: 4.21
SMILES: Cc1cc(NS(=O)(=O)c2ccc(NC(=O)Cc3ccc(Cl)cc3Cl)cc2)no1

pIC50 [1]: 3.21 | pIC50 [2]: 3.11
SMILES: Cc1cc(NS(=O)(=O)c2ccc(NC(=O)Cc3ccc(Cl)cc3)cc2)no1

pIC50 [1]: 4.06 | pIC50 [2]: 4.06
SMILES: Cc1cc(NS(=O)(=O)c2ccc(NC(=O)CCc3ccc(Cl)c(Cl)c3)cc2)no1

pIC50 [1]: 2.96 | pIC50 [2]: 2.86
SMILES: Cc1cc(NS(=O)(=O)c2ccc(NC(=O)Cc3ccc(Cl)c(C(F)(F)F)c3)cc2)no1

pIC50 [1]: 3.31 | pIC50 [2]: 3.26
SMILES: Cc1cc(NS(=O)(=O)c2ccc(NC(=O)Cc3ccc4ccccc4c3)cc2)no1

pIC50 [1]: 3.81 | pIC50 [2]: 3.81
SMILES: Cc1cc(NS(=O)(=O)c2ccc(NC(=O)Cc3ccc(C)c(C)c3)cc2)no1

pIC50 [1]: 2.36 | pIC50 [2]: 2.36
SMILES: Cc1cc(NS(=O)(=O)c2ccc(NC(=O)Cc3ccc(Cl)c(Cl)c3)cc2)no1

pIC50 [1]: 4.21 | pIC50 [2]: 4.21
SMILES: Cc1cc(NS(=O)(=O)c2cccc(NC(=O)Cc3ccc(Cl)c(Cl)c3)c2)no1

pIC50 [1]: 4.31 | pIC50 [2]: 4.31
SMILES: Cc1cc(NS(=O)(=O)c2ccc(NC(=O)c3ccc(Cl)c(Cl)c3)cc2)no1

pIC50 [1]: 4.31 | pIC50 [2]: 4.31
SMILES: COc1ccc(CC(=O)Nc2ccc(S(=O)(=O)Nc3cc(C)on3)cc2)cc1C

pIC50 [1]: 3.66 | pIC50 [2]: 3.66
SMILES: Cc1cc(NS(=O)(=O)Cc2ccc(NC(=O)Cc3ccc(Cl)c(Cl)c3)cc2)no1

pIC50 [1]: 4.31 | pIC50 [2]: 4.31
SMILES: Cc1cc(NS(=O)(=O)c2ccc(NC(=O)Cc3ccccc3)cc2)no1

pIC50 [1]: 3.81 | pIC50 [2]: 3.81
SMILES: Cc1cc(NS(=O)(=O)c2ccc(NC(=O)Cc3ccc(C)c(F)c3)cc2)no1

pIC50 [1]: 2.66 | pIC50 [2]: 2.66
SMILES: Cc1cc(NS(=O)(=O)c2ccc(NC(=O)Cc3ccc(F)c(Cl)c3)cc2)no1

pIC50 [1]: 3.46 | pIC50 [2]: 3.46
SMILES: Cc1cc(NS(=O)(=O)c2ccc(NC(=O)Cc3cccc(Cl)c3)cc2)no1

pIC50 [1]: 2.81 | pIC50 [2]: 2.81
SMILES: Cc1cc(NS(=O)(=O)c2ccc(NC(=O)Cc3ccc(Cl)c(F)c3)cc2)no1
